The text below walks through data of ChEMBL document CHEMBL3232852, “Bexarotene prodrugs: targeting through cleavage by NQO1 (DT-diaphorase)” (Bioorg Med Chem Lett, 2014).

Series [1] deals with T1, NAD(P)H dehydrogenase [quinone] 1 (Homo sapiens, UniProt P15559). Nature of the series: Prodrug conversion assessed as NQO1 (unknown origin)-mediated bexarotene formation at 5 uM by HPLC analysis in presence of 300 uM NADH followed by addition of NADH at 30 and 60 mins. In kind it is ADME. The note with it: 1 h. The gist of the method:
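Same NQO1 incubation: 5 µM compound, 37 ± 1 °C, diaphorase 50 U/mL, 0.07% BSA and 300 µM NADH in tris pH 7.4. Extra NADH was added at 30 and 60 min to test cofactor depletion. Bexarotene formation was read by RP-18 HPLC, in triplicate.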

Series [2] is described as follows: Activity of pig liver esterase at 5 uM after 180 mins. In kind it is ADME, Sus scrofa. The note with it: 3 h. Put shortly:
(§1)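 Porcine liver esterase at a final 76 µg/mL (1.3 U/mL) in tris buffer pH 7.4. Conjugates were incubated at 5 µM and monitored for ester cleavage and free bexarotene over 180 min and up to 24 h. Ethylbenzoate was the reference substrate at 100 µM.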

Series [3] addresses T1, NAD(P)H dehydrogenase [quinone] 1. The series is described as follows: Prodrug conversion assessed as NQO1 (unknown origin)-mediated bexarotene formation at 5 uM by HPLC analysis in presence of NADH. In kind it is ADME. The gist of the method: (§2)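 DMSO stocks were diluted 100-fold with tris buffer, and compound (5 µM) was incubated at 37 ± 1 °C with or without diaphorase (NQO1, 50 U/mL). The mix held 0.07% BSA and 300 µM NADH in tris pH 7.4. Bexarotene release was followed by RP-18 HPLC (acetonitrile/water); incubations ran up to 24 h, in triplicate.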

Series [4] shares this target. Nature of the series: Prodrug conversion assessed as NQO1 (unknown origin)-mediated bexarotene formation at 5 uM after 4 to 24 hrs by HPLC analysis in presence of NADH. In kind it is ADME. Put shortly:
as §2

The nature of series [5]: Activity of pig liver esterase at 100 uM after 7 mins. In kind it is ADME, Sus scrofa. The gist of the method: as §1

T1 sequence (P15559 whole entry): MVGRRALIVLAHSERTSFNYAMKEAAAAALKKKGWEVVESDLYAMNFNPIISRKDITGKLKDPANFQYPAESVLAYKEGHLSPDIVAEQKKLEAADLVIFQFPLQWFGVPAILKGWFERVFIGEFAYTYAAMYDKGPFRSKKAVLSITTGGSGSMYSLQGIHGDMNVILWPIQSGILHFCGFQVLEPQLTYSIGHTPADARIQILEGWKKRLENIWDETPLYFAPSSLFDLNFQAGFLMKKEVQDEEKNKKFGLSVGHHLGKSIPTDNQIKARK

As for `C=C(c1ccc(C(=O)OCc2c3c(n(C)c2C)C(=O)C=C(OC)C3=O)cc1)c1cc2c(cc1C)C(C)(C)CCC2(C)C`, the Drug metabolism result in series [1] and in series [2] was “metabolite_notdetected” in each case.

In the case of `C=C(c1ccc(C(=O)OCc2c3c(n(C)c2C)C(=O)C(C)=C(OC)C3=O)cc1)c1cc2c(cc1C)C(C)(C)CCC2(C)C`, the Drug metabolism result in series [3] is recorded as “metabolite_detected”; in series [1], “metabolite_notdetected”.

Take `C=C(c1ccc(C(=O)OCc2cn(C)c3c2C(=O)C(OC)=CC3=O)cc1)c1cc2c(cc1C)C(C)(C)CCC2(C)C`: the Drug metabolism entry in series [3] was “metabolite_detected”; in series [1] it was “metabolite_notdetected”.

Consider `C=C(c1ccc(C(=O)OCc2c(C)c3c(n2C)C(=O)C=C(OC)C3=O)cc1)c1cc2c(cc1C)C(C)(C)CCC2(C)C`, for which the Drug metabolism result in series [4] and in series [1] was “metabolite_notdetected” in each case.

As for `COC1=CC(=O)c2c(c(COc3ccc([N+](=O)[O-])c(C)c3)c(C)n2C)C1=O`, the Drug metabolism result in series [3] is “metabolite_detected”.

Consider `COC1=CC(=O)c2c(c(C)c(COc3ccc([N+](=O)[O-])c(C)c3)n2C)C1=O`, for which the Drug metabolism entry in series [3] was “metabolite_detected”.

On to `CCOC(=O)c1ccccc1` [ETHYL BENZOATE], for which, in series [5], the Drug metabolism entry is reported as “metabolite_detected”.
